ChEMBL document CHEMBL2311431, “Synthesis and biological evaluation of some 5-arylidene-2-(1,3-thiazol-2-ylimino)-1,3-thiazolidin-4-ones as dual anti-inflammatory/antimicrobial agents” (Bioorg Med Chem, 2013)
Values after ≈ are worked out from the molar mass of the structure shown. Active and inactive are the calls of the source. The rule behind the calls is not given here.

Columns and labels:
Aspergillus flavus [1] = assay: Fungicidal activity against Aspergillus flavus ATCC 9643 after 72 hrs by serial subcultivation method; format: functional; conditions: ATCC 9643, 72 h
Trichoderma viride [2] = assay: Antifungal activity against Trichoderma viride IAM 5061 after 72 hrs by serial dilution technique; format: functional; conditions: IAM 5061, 72 h
In short: (§1)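 Serial dilution in malt broth; compounds from 1 mg/ml stocks in 5% DMSO; 72 h at 28 °C. MIC is the lowest concentration with no visible growth under a binocular microscope. Run in duplicate, repeated three times.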

Micrococcus flavus [3] = assay: Bactericidal activity against Micrococcus flavus ATCC 10240 after 72 hrs by serial subcultivation method; format: functional; conditions: ATCC 10240, 72 h
Talaromyces funiculosus [4] = assay: Antifungal activity against Penicillium funiculosum ATCC 36839 after 72 hrs by serial dilution technique; format: functional; conditions: ATCC 36839, 72 h; in short: as §1
Aspergillus fumigatus [5] = assay: Fungicidal activity against Aspergillus fumigatus after 72 hrs by serial subcultivation method; format: functional
Pseudomonas aeruginosa [6] = assay: Antibacterial activity against Pseudomonas aeruginosa ATCC 27853 after 24 hr by microdilution test; format: functional; conditions: ATCC 27853, 24 h
In short: (§2)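 Broth microdilution in LB medium, about 1.0×10^4 cfu per well; compounds from 1 mg/ml stocks in 5% DMSO. Incubated 24 h. MIC is the lowest concentration with no visible growth under a binocular microscope. Run in duplicate, repeated three times.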

Aspergillus flavus [7] = assay: Antifungal activity against Aspergillus flavus ATCC 9643 after 72 hrs by serial dilution technique; format: functional; conditions: ATCC 9643, 72 h; in short: as §1
Aspergillus niger [8] = assay: Fungicidal activity against Aspergillus niger ATCC 6275 after 72 hrs by serial subcultivation method; format: functional; conditions: ATCC 6275, 72 h
Staphylococcus aureus [9] = assay: Bactericidal activity against Staphylococcus aureus ATCC 6538 after 72 hrs by serial subcultivation method; format: functional; conditions: ATCC 6538, 72 h
Bacillus cereus [10] = assay: Bactericidal activity against Bacillus cereus clinical isolate after 72 hrs by serial subcultivation method; format: functional
Micrococcus flavus [11] = assay: Antibacterial activity against Micrococcus flavus ATCC 10240 after 24 hr by microdilution test; format: functional; conditions: ATCC 10240, 24 h; in short: as §2
Penicillium ochrochloron [12] = assay: Antifungal activity against Penicillium ochrochloron ATCC 9112 after 72 hrs by serial dilution technique; format: functional; conditions: ATCC 9112, 72 h; in short: as §1
Talaromyces funiculosus [13] = assay: Fungicidal activity against Penicillium funiculosum ATCC 36839 after 72 hrs by serial subcultivation method; format: functional; conditions: ATCC 36839, 72 h
Mus musculus [14] = assay: Antiinflammatory activity in AKR mouse assessed as inhibition of carrageenan-induced paw edema at 0.01 mmol/kg, ip measured after 3.5 hrs of carrageenan-challenge; format: functional
In short: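 AKR mice of both sexes (pregnant females excluded), 6-10 per group, fasted during the experiment. Edema induced by intradermal 0.05 mL of 2% carrageenin into the right hind paw. Compound given at 0.01 mmol/kg ip, suspended in water with Tween-80, at the same time as carrageenin.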

Penicillium ochrochloron [15] = assay: Fungicidal activity against Penicillium ochrochloron ATCC 9112 after 72 hrs by serial subcultivation method; format: functional; conditions: ATCC 9112, 72 h
Pseudomonas aeruginosa [16] = assay: Bactericidal activity against Pseudomonas aeruginosa ATCC 27853 after 72 hrs by serial subcultivation method; format: functional; conditions: ATCC 27853, 72 h
Aspergillus fumigatus [17] = assay: Antifungal activity against Aspergillus fumigatus after 72 hrs by serial dilution technique; format: functional; in short: as §1
Mus musculus [18] = assay: Acute toxicity in AKR mouse up to 0.5 mmol/kg, ip; format: organism-based; conditions: in vivo
Trichoderma viride [19] = assay: Fungicidal activity against Trichoderma viride IAM 5061 after 72 hrs by serial subcultivation method; format: functional; conditions: IAM 5061, 72 h
Staphylococcus aureus [20] = assay: Antibacterial activity against Staphylococcus aureus ATCC 6538 after 24 hr by microdilution test; format: functional; conditions: ATCC 6538, 24 h; in short: as §2
Aspergillus niger [21] = assay: Antifungal activity against Aspergillus niger ATCC 6275 after 72 hrs by serial dilution technique; format: functional; conditions: ATCC 6275, 72 h; in short: as §1
Listeria monocytogenes [22] = assay: Bactericidal activity against Listeria monocytogenes NCTC 7973 after 72 hrs by serial subcultivation method; format: functional; conditions: NCTC 7973, 72 h
Escherichia coli [23] = assay: Antibacterial activity against Escherichia coli ATCC 35210 after 24 hr by microdilution test; format: functional; conditions: ATCC 35210, 24 h; in short: as §2
Escherichia coli [24] = assay: Bactericidal activity against Escherichia coli ATCC 35210 after 72 hrs by serial subcultivation method; format: functional; conditions: ATCC 35210, 72 h
[25] = biological target: T1, Prostaglandin G/H synthase 1 (Ovis aries, UniProt P05979); assay: (§3) Inhibition of ovine COX1 assessed as inhibition of PGF2a production by enzyme immunoassay
T1 sequence (P05979 whole entry): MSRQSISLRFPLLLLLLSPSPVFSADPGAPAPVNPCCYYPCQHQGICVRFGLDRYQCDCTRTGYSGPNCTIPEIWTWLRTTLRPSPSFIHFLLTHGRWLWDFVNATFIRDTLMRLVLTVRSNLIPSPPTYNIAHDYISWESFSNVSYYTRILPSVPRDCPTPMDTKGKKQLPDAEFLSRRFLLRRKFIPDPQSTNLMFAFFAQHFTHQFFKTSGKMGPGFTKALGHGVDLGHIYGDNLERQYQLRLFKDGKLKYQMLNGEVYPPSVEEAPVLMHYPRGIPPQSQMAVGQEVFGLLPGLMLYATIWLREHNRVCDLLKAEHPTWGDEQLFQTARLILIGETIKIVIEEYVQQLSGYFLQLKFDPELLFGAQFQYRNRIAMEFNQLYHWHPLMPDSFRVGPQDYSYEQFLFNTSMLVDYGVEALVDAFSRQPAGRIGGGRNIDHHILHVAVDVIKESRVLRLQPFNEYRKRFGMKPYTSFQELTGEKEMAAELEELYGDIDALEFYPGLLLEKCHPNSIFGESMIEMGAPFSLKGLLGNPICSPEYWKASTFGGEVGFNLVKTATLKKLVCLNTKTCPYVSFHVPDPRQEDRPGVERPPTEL
In short: (§4)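 Ovine COX-1 from a commercial screening kit, tested with 0.1 µM arachidonic acid, which is below the saturating level. COX-derived PGH2 is reduced by SnCl2 to PGF2a, quantified by enzyme immunoassay with a broad prostaglandin antibody. At least triplicate.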

[26] = biological target: T2, Prostaglandin G/H synthase 1 (Ovis aries) (UniProt P05979); assay: as §3; parameters: concentration or dose not given beside the values; conditions: concentration not given here; in short: as §4
T2 sequence (whole entry): T1 sequence (P05979 whole entry)

Glycine max = assay: (§5) Inhibition of soybean lipoxygenase assessed as inhibition of sodium linolate conversion to 13-hydroperoxylinoleic acid after 4 mins by spectrophotometry
[27] = as §5; parameters: species or system Glycine max; conditions: read-out: IC50
Bacillus cereus [28] = assay: Antibacterial activity against Bacillus cereus clinical isolate after 24 hr by microdilution test; format: functional; in short: as §2
Listeria monocytogenes [29] = assay: Antibacterial activity against Listeria monocytogenes NCTC 7973 after 24 hr by microdilution test; format: functional; conditions: NCTC 7973, 24 h; in short: as §2

Compound Cc1ccc(/C=C2\S/C(=N/c3nccs3)NC2=O)cc1 has an MFC (Aspergillus flavus [1]) of 66 µM (≈ 19.9 µg/mL), an MIC (Trichoderma viride [2]) of 33 µM (≈ 9.95 µg/mL) and an MBC (Micrococcus flavus [3]) of 98.9 µM (≈ 29.8 µg/mL). The MIC (Talaromyces funiculosus [4]) was 49.4 µM (≈ 14.9 µg/mL), the MFC (Aspergillus fumigatus [5]) was 66 µM (≈ 19.9 µg/mL) and the MIC (Pseudomonas aeruginosa [6]) was 16.5 µM (≈ 4.97 µg/mL). It also gave an MIC (Aspergillus flavus [7]) of 49.4 µM (≈ 14.9 µg/mL), an MFC (Aspergillus niger [8]) of 66 µM (≈ 19.9 µg/mL) and an MBC (Staphylococcus aureus [9]) of 33 µM (≈ 9.95 µg/mL). The MBC (Bacillus cereus [10]) was 33 µM (≈ 9.95 µg/mL), the MIC (Micrococcus flavus [11]) was 66 µM (≈ 19.9 µg/mL) and the MIC (Penicillium ochrochloron [12]) was 33 µM (≈ 9.95 µg/mL). It also gave an MFC (Talaromyces funiculosus [13]) of 66 µM (≈ 19.9 µg/mL), an inhibition in vivo at 10 µmol/kg (Mus musculus [14]) of 47% and an MFC (Penicillium ochrochloron [15]) of 66 µM (≈ 19.9 µg/mL). For the same compound, the MBC (Pseudomonas aeruginosa [16]) was 24.7 µM (≈ 7.44 µg/mL), the MIC (Aspergillus fumigatus [17]) was 49.4 µM (≈ 14.9 µg/mL) and the Activity (Mus musculus [18]) was “Non-toxic”. For the same compound, the MFC (Trichoderma viride [19]) was 49.4 µM (≈ 14.9 µg/mL), the MIC (Staphylococcus aureus [20]) was 24.7 µM (≈ 7.44 µg/mL) and the MIC (Aspergillus niger [21]) was 49.4 µM (≈ 14.9 µg/mL). For the same compound, the MBC (Listeria monocytogenes [22]) was 82.4 µM (≈ 24.8 µg/mL), the MIC (Escherichia coli [23]) was 33 µM (≈ 9.95 µg/mL) and the MBC (Escherichia coli [24]) was 66 µM (≈ 19.9 µg/mL). It also gave an IC50 [25] of 51 µM, an inhibition [26] of 99% and an inhibition (Glycine max) of 67%. The IC50 [27] was 92 µM, the MIC (Bacillus cereus [28]) was 16.5 µM (≈ 4.97 µg/mL) and the MIC (Listeria monocytogenes [29]) was 66 µM (≈ 19.9 µg/mL).
In the case of O=C1N/C(=N\c2nccs2)S/C1=C\c1cc(Br)ccc1O, the MFC (Aspergillus flavus [1]) is reported as 68 µM (≈ 26 µg/mL), the MIC (Trichoderma viride [2]) is reported as 8.5 µM (≈ 3.25 µg/mL) and the MBC (Micrococcus flavus [3]) is reported as 68 µM (≈ 26 µg/mL). It also gave an MIC (Talaromyces funiculosus [4]) of 17 µM (≈ 6.5 µg/mL), an MFC (Aspergillus fumigatus [5]) of 34 µM (≈ 13 µg/mL) and an MIC (Pseudomonas aeruginosa [6]) of 17 µM (≈ 6.5 µg/mL). For the same compound, the MIC (Aspergillus flavus [7]) was 34 µM (≈ 13 µg/mL), the MFC (Aspergillus niger [8]) was 68 µM (≈ 26 µg/mL) and the MBC (Staphylococcus aureus [9]) was 68 µM (≈ 26 µg/mL). For the same compound, the MBC (Bacillus cereus [10]) was 34 µM (≈ 13 µg/mL), the MIC (Micrococcus flavus [11]) was 34 µM (≈ 13 µg/mL) and the MIC (Penicillium ochrochloron [12]) was 17 µM (≈ 6.5 µg/mL). For the same compound, the MFC (Talaromyces funiculosus [13]) was 34 µM (≈ 13 µg/mL), the inhibition in vivo at 10 µmol/kg (Mus musculus [14]) was 54.4% and the MFC (Penicillium ochrochloron [15]) was 34 µM (≈ 13 µg/mL). For the same compound, the MBC (Pseudomonas aeruginosa [16]) was 34 µM (≈ 13 µg/mL), the MIC (Aspergillus fumigatus [17]) was 17 µM (≈ 6.5 µg/mL) and the Activity (Mus musculus [18]) was “Non-toxic”. It also gave an MFC (Trichoderma viride [19]) of 17 µM (≈ 6.5 µg/mL), an MIC (Staphylococcus aureus [20]) of 34 µM (≈ 13 µg/mL) and an MIC (Aspergillus niger [21]) of 34 µM (≈ 13 µg/mL). It also gave an MBC (Listeria monocytogenes [22]) of 34 µM (≈ 13 µg/mL), an MIC (Escherichia coli [23]) of 68 µM (≈ 26 µg/mL) and an MBC (Escherichia coli [24]) of 137 µM (≈ 52.4 µg/mL). The IC50 [25] was 65 µM, the inhibition [26] was 73% and the inhibition (Glycine max) was “inactive”. For the same compound, the MIC (Bacillus cereus [28]) was 9 µM (≈ 3.44 µg/mL) and the MIC (Listeria monocytogenes [29]) was 17 µM (≈ 6.5 µg/mL).
